Most compounds without a hit are left out; they make up all but 1.4% or so of the library.
KLK5 inh = human KLK5 protease inhibitors, primary screen, biochemical, 1536-well; AID 873, 2007; actives 0.59% (n = 210,000); inhibition, % at 5 µM; Kallikrein-5 (Homo sapiens), Q9Y337; recombinant hK5, fluorogenic AMC substrate cleavage;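 active = inhibition of 40% or more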;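 note: 0% = enzyme controls without compound and 100% = no-enzyme blanks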
Thrombin inh = human alpha-thrombin inhibitors, primary screen, counter-screen for coagulation protease inhibitor project, biochemical, 1536-well, fluorogenic AMC substrate | actives 0.26% (n = 220,000) | inhibition, % at 5 µM | Boc-VPR-AMC fluorogenic substrate cleavage | Prothrombin (Homo sapiens), P00734;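 active = inhibition at or above 40%; inactive = inhibition below 40%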;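 note: 0% = enzyme with no compound and 100% = wells without enzyme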
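signal = AMC fluorescence, 355/460 nm | material = human alpha-thrombin enzyme | control set = enzyme without compound as high, wells lacking enzyme as low | times = reaction at room temperature | read-out basis = percent inhibition scaled between no-compound controls and no-enzyme blanks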
Calpain2 inh = inhibitors of pig calpain II, primary screen, biochemical, fluorogenic peptide substrate, 1536-well. AID 1236, 2008. purified calpain II, 30 min. actives 0.37% (n = 220,000). inhibition, % at 16 µM;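 active = inhibition above about 50%, limit read from the data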
FXIa inh 1536 = human FXIa protease inhibitors, primary screen, biochemical, 1536-well | inhibition, % at 5 µM | actives 0.14% (n = 220,000) | AID 798, 2007 | purified FXIa, Boc-Glu-Ala-Arg-AMC fluorogenic substrate | Coagulation factor XI (Homo sapiens), P03951;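 active = inhibition of at least 40%; inactive = inhibition below 40%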;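 note: fluorescence of freed AMC excited at 355 nm; 0% = enzyme without compound and 100% = no enzyme blank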
Target sequence (P03951 19-387 limits assumed): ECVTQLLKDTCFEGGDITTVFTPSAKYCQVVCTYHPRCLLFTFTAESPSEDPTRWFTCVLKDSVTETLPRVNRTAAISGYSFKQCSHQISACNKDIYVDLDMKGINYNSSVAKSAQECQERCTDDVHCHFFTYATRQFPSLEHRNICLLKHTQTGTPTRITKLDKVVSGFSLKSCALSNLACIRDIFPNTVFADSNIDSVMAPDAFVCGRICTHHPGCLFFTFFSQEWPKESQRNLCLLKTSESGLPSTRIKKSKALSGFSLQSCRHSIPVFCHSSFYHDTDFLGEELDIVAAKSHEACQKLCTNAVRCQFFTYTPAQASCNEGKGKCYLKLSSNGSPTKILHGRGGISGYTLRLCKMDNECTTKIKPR
Target sequence (P03951 388-625 limits assumed): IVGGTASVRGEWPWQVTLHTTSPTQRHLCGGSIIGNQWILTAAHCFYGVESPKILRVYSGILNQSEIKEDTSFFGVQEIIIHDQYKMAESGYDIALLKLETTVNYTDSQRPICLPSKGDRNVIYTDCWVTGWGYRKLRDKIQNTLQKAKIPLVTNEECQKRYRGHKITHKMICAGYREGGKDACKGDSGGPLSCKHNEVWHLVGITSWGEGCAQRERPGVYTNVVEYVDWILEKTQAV
FXIIa inh = human FXIIa protease inhibitors, primary screen, biochemical, 1536-well; purified FXIIa, Boc-QGR-AMC fluorogenic substrate, 2 h; inhibition, % at 5 µM; actives 0.3% (n = 220,000); in the data active = inhibition above about 40%;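 note: 0% = enzyme with no compound and 100% = blank without enzyme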
Active calls of the source: *.

Results for CN(C)C(=O)CSc1nnc(-c2ccc(F)cc2)c2ccccc12 ?
KLK5 inh: -1; Thrombin inh: -2; Calpain2 inh: -10; FXIa inh 1536: 3; FXIIa inh: 10

How did Cc1ccc(NC(=O)C2CCCN(S(=O)(=O)c3cnc[nH]3)C2)cc1F (configuration not stated) do in these assays?
KLK5 inh: 71*; Thrombin inh: 19; Calpain2 inh: -2; FXIa inh 1536: 11; FXIIa inh: 12

Results for CC(=O)NC(C)c1ccc(Cl)c(Cl)c1 (configuration not stated) ?
KLK5 inh: 68*; Thrombin inh: 16; Calpain2 inh: 14; FXIa inh 1536: 14; FXIIa inh: 0

Results for COC(=O)Cc1ccc(NC(=S)N2CCN(c3ccc(F)cc3)CC2)cc1 ?
KLK5 inh: 72*; Thrombin inh: 53*; Calpain2 inh: 27; FXIa inh 1536: -4; FXIIa inh: 33

What do the screens show for `CCOC(=O)C1CCCN(C(=O)c2cc3nc(-c4cccc(OC)c4)cc(C(F)(F)F)n3n2)C1` (configuration not stated)?
KLK5 inh: 54*; Thrombin inh: 19; Calpain2 inh: -19; FXIa inh 1536: 23; FXIIa inh: 26

How did Cc1ccc(C(=O)NC(NC(=S)Nc2ccc(S(N)(=O)=O)cc2)C(Cl)(Cl)Cl)cc1 (configuration not stated) do in these assays?
KLK5 inh: 44*; Thrombin inh: 30; Calpain2 inh: -3; FXIa inh 1536: -4; FXIIa inh: 2

What do the screens show for `CCN(CC)S(=O)(=O)c1ccc(S(=O)(=O)N2CCN(C(=O)c3ccco3)CC2)cc1`?
KLK5 inh: -5; Thrombin inh: -3; Calpain2 inh: 3; FXIa inh 1536: 0; FXIIa inh: 5

Results for Cc1cc(C(=O)CN2C(=O)c3cccc(N)c3C2=O)c(C)n1Cc1cccs1 ?
KLK5 inh: -21; Thrombin inh: 2; Calpain2 inh: -341; FXIa inh 1536: 6; FXIIa inh: 19

How did O=C(NCc1cccs1)NC1CCCCC1 do in these assays?
KLK5 inh: -17; Thrombin inh: 3; Calpain2 inh: -18; FXIa inh 1536: 3; FXIIa inh: 15

Results for COC(=O)c1cc2occc2n1CC(=O)Nc1cc(OC)cc(OC)c1 ?
KLK5 inh: 62*; Thrombin inh: 18; Calpain2 inh: -2; FXIa inh 1536: 2; FXIIa inh: 27

Results for CC(c1ccon1)N(C)C(=O)c1ccc(OC2CCN(C(=O)C3CC3)CC2)cc1 (configuration not stated) ?
KLK5 inh: 1; Thrombin inh: -9; Calpain2 inh: -23; FXIa inh 1536: -3; FXIIa inh: 3

What do the screens show for `Cc1ccc(NC2=C/C(=N/S(=O)(=O)c3cccs3)c3ccccc3C2=O)cc1C`?
KLK5 inh: -11; Thrombin inh: -2; Calpain2 inh: 50*; FXIa inh 1536: -4; FXIIa inh: 5

How did O=C1CCC(=O)N1c1nc2n(n1)C(c1ccccc1)C=C(c1ccc(Br)cc1)N2 (configuration not stated) do in these assays?
KLK5 inh: -16; Thrombin inh: 11; Calpain2 inh: -336; FXIa inh 1536: -6; FXIIa inh: 15

Results for CC12C=CC3(O1)C(C(=O)N(c1cccnc1)C3C(=O)NC1CCCCC1)C2C(=O)Nc1ccccc1 (configuration not stated) ?
KLK5 inh: 72*; Thrombin inh: 11; Calpain2 inh: 6; FXIa inh 1536: 2; FXIIa inh: 24

What do the screens show for `COC(=O)CSc1nc2nc(C)cc(C)n2n1`?
KLK5 inh: -9; Thrombin inh: -9; Calpain2 inh: -3; FXIa inh 1536: -7; FXIIa inh: 1

Results for CCOc1ccc(NC(=O)c2cc3ccccc3cc2O)cc1 ?
KLK5 inh: 0; Thrombin inh: 1; Calpain2 inh: -40; FXIa inh 1536: 1; FXIIa inh: 11

What do the screens show for `O=C(Nc1cccc2oc(=O)ccc12)c1ccc([N+](=O)[O-])cc1[N+](=O)[O-]`?
KLK5 inh: -19; Thrombin inh: -12; Calpain2 inh: 64*; FXIa inh 1536: -4; FXIIa inh: 2

What do the screens show for `CCOCCn1c(CN2CCOCC2)nc2c1c(=O)[nH]c(=O)n2C`?
KLK5 inh: 41*; Thrombin inh: -6; Calpain2 inh: -14; FXIa inh 1536: -7; FXIIa inh: 2

Results for COc1ccccc1/C=N/NC(=S)NCc1ccco1 ?
KLK5 inh: 3; Thrombin inh: -2; Calpain2 inh: 60*; FXIa inh 1536: 2; FXIIa inh: 10

How did Cn1c(=O)n(C)c2cc([N+](=O)[O-])c(N3CCN(S(C)(=O)=O)CC3)cc21 do in these assays?
KLK5 inh: -21; Thrombin inh: 0; Calpain2 inh: 10; FXIa inh 1536: 4; FXIIa inh: 14

What do the screens show for `O=C(N/N=C/c1ccc(F)cc1)c1ccccc1`?
KLK5 inh: 2; Thrombin inh: -7; Calpain2 inh: -21; FXIa inh 1536: 0; FXIIa inh: 10

What do the screens show for `CC(C)Cn1c(N)c(C(=O)COC(=O)c2ccncc2)c(=O)n(C)c1=O`?
KLK5 inh: 3; Thrombin inh: 2; Calpain2 inh: -17; FXIa inh 1536: 6; FXIIa inh: 0

What do the screens show for `CCOc1ccccc1/C=C(/NC(=O)c1ccccc1)C(=O)NCC(=O)O`?
KLK5 inh: 47*; Thrombin inh: 11; Calpain2 inh: 36; FXIa inh 1536: 16; FXIIa inh: 2

What do the screens show for `CC(C)N(Cc1nc(-c2ccccc2)no1)C(=O)CCCN1C(=O)c2ccccc2C1=O`?
KLK5 inh: 2; Thrombin inh: -7; Calpain2 inh: 64*; FXIa inh 1536: -2; FXIIa inh: 0

How did CN(/N=C/c1ccc2c(c1)OCO2)c1nc(N2CCOCC2)nc(N2CCOCC2)n1 do in these assays?
KLK5 inh: -3; Thrombin inh: -11; Calpain2 inh: 39; FXIa inh 1536: 1; FXIIa inh: 100*

What do the screens show for `COc1cc(C(=O)Nc2ccc(NC(=O)C3CC3)nc2)cc(OC)c1OC`?
KLK5 inh: -2; Thrombin inh: 3; Calpain2 inh: 15; FXIa inh 1536: 2; FXIIa inh: 9

What do the screens show for `Cc1occc1C(=O)Nc1cc(C(F)(F)F)ccc1Cl`?
KLK5 inh: 27; Thrombin inh: 50*; Calpain2 inh: 22; FXIa inh 1536: 15; FXIIa inh: 27

Results for CC(C)(CO)NC(=S)NCc1ccco1 ?
KLK5 inh: 100*; Thrombin inh: -3; Calpain2 inh: 9; FXIa inh 1536: 1; FXIIa inh: 7

Source: PubChem BioAssay (several laboratories)
